Data from publication PMC6217529 (ACS Omega, 2018).
“Also recorded” adds a separate entry of the source.

Tests used:
platelets (PRP) = assay: Epinephrine-induced platelet aggregation in PRP; format: cell-based, human; details: agonist epinephrine
Method in brief: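 Platelet-rich plasma (PRP) and platelet-poor plasma (PPP) were prepared from fresh blood of healthy human donors, and PRP was adjusted with PPP to 3.1 × 10^8 platelets/mL at 37 °C. PRP was pre-incubated with test compound (10, 20 or 30 μg) in a 0.25 mL reaction volume. Aggregation was started with 5 μM epinephrine and traced on a dual-channel optical lumi-aggregometer. Inhibition % was plotted against dose, from three independent experiments.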

mice [1] = assay: Edema inducing activity in mice foot pads; format: in vivo; details: up to 100 μg
mice [2] = assay: Hemorrhagic activity in mice, intradermal; format: in vivo; details: up to 100 μg

Row | SMILES | ability to inhibit epinephrine-induced platelet aggregation (in words) (platelets (PRP)) | edema in experimental mice (in words) (mice [1]) | hemorrhage in experimental mice (in words) (mice [2])
1 | Cn1c(-c2ccc(Br)s2)nc2cc(-c3nnc(-c4cc(-c5cc(F)cc(F)c5)nc5ccccc45)o3)ccc21 [8a, 2-(2-(5-Bromothiophen-2-yl)-1-methyl-1H-benzo[d]imidazol-5-yl)-5-(2-(3,5-difluorophenyl)quinolin-4-yl)-1,3,4-oxadiazole] | able to inhibit the epinephrine-induced platelet aggregation | anti-edema; also recorded: active in preventing hemorrhage and edema | anti-hemorrhagic
2 | Cn1c(-c2ccc(Br)s2)nc2cc(-c3nnc(-c4cc(-c5ccc(Cl)cc5Cl)nc5ccccc45)o3)ccc21 [8d, 2-(2-(5-Bromothiophen-2-yl)-1-methyl-1H-benzo[d]imidazol-5-yl)-5-(2-(2,4-dichlorophenyl)quinolin-4-yl)-1,3,4-oxadiazole] | but not the 8d sample | anti-edema; also recorded: active in preventing hemorrhage and edema | anti-hemorrhagic
